Assay results: ChEMBL document CHEMBL1122515, “Structure-activity relationship of the ficin hydrolysis of phenyl hippurates. Comparison with papain, actinidin, and bromelain” (J Med Chem, 1984)

Key:
[1] = Michaelis constant (Km), determined by Ficin hydrolysis at pH 6, 25 degrees Centigrade; format: ADME; settings: buffer
How it was run: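 Ficin stock suspension diluted in 0.03 M NaCl-0.01 M EDTA buffer pH 6, activated ~2 h by saturation with 4-thiocresol, then diluted again in the same buffer. Ester hydrolysis followed spectrophotometrically at 25 °C, pH 6, in 3.3% acetonitrile-buffer. Initial rates taken at ≥8 substrate concentrations per ester. Km from least-squares fit of a Lineweaver-Burk plot.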

[2] = The compound was tested and optimum wavelength (λmax) was evaluated
[3] = The compound was tested and spectral absorbance change (Δε) was evaluated
[4] = The compound was tested for optimum wavelength (λmax)

Log 1/Km [1]	Compound	also measured
3.74	CC(=O)Nc1cccc(OC(=O)CNC(=O)c2ccccc2)c1	–
3.81	O=C(CNC(=O)c1ccccc1)Oc1cccc(F)c1	–
3.91	O=C(CNC(=O)c1ccccc1)Oc1ccc(Cl)cc1	–
4.17	Cc1cccc(OC(=O)CNC(=O)c2ccccc2)c1	–
4.5	O=C(CNC(=O)c1ccccc1)Oc1ccc([N+](=O)[O-])cc1	–
4.11	CC(=O)c1cccc(OC(=O)CNC(=O)c2ccccc2)c1	λmax [2]: 310 nm; Δε [3]: 1860 M⁻¹ cm⁻¹
4.54	Cc1cc(C)cc(OC(=O)CNC(=O)c2ccccc2)c1	–
4.85	O=C(CNC(=O)c1ccccc1)Oc1cccc(C(F)(F)F)c1	–
4.43	O=C(CNC(=O)c1ccccc1)Oc1cccc(Cl)c1	–
4.15	N#Cc1cccc(OC(=O)CNC(=O)c2ccccc2)c1	–
4.98	O=C(CNC(=O)c1ccccc1)Oc1cc(Cl)cc(Cl)c1	–
4.69	O=C(CNC(=O)c1ccccc1)Oc1cc([N+](=O)[O-])cc([N+](=O)[O-])c1	–
4.3	CC(=O)c1ccc(OC(=O)CNC(=O)c2ccccc2)cc1	–
3.82	Cc1ccc(OC(=O)CNC(=O)c2ccccc2)cc1	–
3.99	NC(=O)c1cccc(OC(=O)CNC(=O)c2ccccc2)c1	–
4.36	O=C(CNC(=O)c1ccccc1)Oc1cccc([N+](=O)[O-])c1	–
4.13	O=C(CNC(=O)c1ccccc1)Oc1ccc(Br)cc1	λmax [4]: 280 nm; Δε [3]: 1090 M⁻¹ cm⁻¹
4.79	CCc1cc(C)cc(OC(=O)CNC(=O)c2ccccc2)c1	–
5.14	CC(C)(C)c1cccc(OC(=O)CNC(=O)c2ccccc2)c1	–
4.64	O=C(CNC(=O)c1ccccc1)Oc1cccc(I)c1	–
4.27	N#Cc1ccc(OC(=O)CNC(=O)c2ccccc2)cc1	–
3.53	O=C(CNC(=O)c1ccccc1)Oc1ccc(F)cc1	–
3.72	Nc1cccc(OC(=O)CNC(=O)c2ccccc2)c1	–
3.9	O=C(CNC(=O)c1ccccc1)Oc1ccccc1	–
4.33	CC(C)c1ccc(OC(=O)CNC(=O)c2ccccc2)cc1	λmax [2]: 275 nm; Δε [3]: 1300 M⁻¹ cm⁻¹
4.09	COc1cccc(OC(=O)CNC(=O)c2ccccc2)c1	λmax [2]: 280 nm; Δε [3]: 886 M⁻¹ cm⁻¹
4.75	O=C(CNC(=O)c1ccccc1)Oc1cccc(Br)c1	–
4.52	COc1cc(OC)cc(OC(=O)CNC(=O)c2ccccc2)c1	–
3.82	COc1ccc(OC(=O)CNC(=O)c2ccccc2)cc1	–
4.17	NC(=O)c1ccc(OC(=O)CNC(=O)c2ccccc2)cc1	–
